Legend:
Aspergillus clavatus [1] = experiment: Antifungal activity against Aspergillus clavatus MTCC 1323 assessed as growth inhibition by broth microdilution method; assay type: functional
Aspergillus niger = experiment: Antifungal activity against Aspergillus niger MTCC 282 assessed as growth inhibition by broth microdilution method; assay type: functional
In short: (§1)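 Fungal MTCC cultures were tested by broth microdilution with DMSO-diluted drug in serial dilutions, as a primary screen followed by a second dilution set for actives. MIC was the lowest concentration inhibiting growth. Each experiment was run three times and the MICs averaged.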

Candida albicans = experiment: Antifungal activity against Candida albicans MTCC 227 assessed as growth inhibition by broth microdilution method; assay type: functional; in short: as §1
Streptococcus pyogenes = experiment: Antibacterial activity against Streptococcus pyogenes MTCC 442 assessed as growth inhibition by broth microdilution method; assay type: functional
Staphylococcus aureus = experiment: Antibacterial activity against Staphylococcus aureus MTCC 96 assessed as growth inhibition by broth microdilution method; assay type: functional
Pseudomonas aeruginosa = experiment: Antibacterial activity against Pseudomonas aeruginosa MTCC 441 assessed as growth inhibition by broth microdilution method; assay type: functional
Escherichia coli = experiment: Antibacterial activity against Escherichia coli MTCC 443 assessed as growth inhibition by broth microdilution method; assay type: functional
Aspergillus clavatus [2] = settings: MTCC 1323

Compound | MIC (Aspergillus clavatus [1]) | MIC (Aspergillus niger) | MIC (Candida albicans) | MIC (Streptococcus pyogenes) | MIC (Staphylococcus aureus) | MIC (Pseudomonas aeruginosa) | MIC (Escherichia coli) | MIC (Aspergillus clavatus [2])
N#Cc1sc2ncnc(N3CCCCC3)c2c1-c1ccc(Cl)cc1 | > 1000 µg/mL | > 1000 µg/mL | 250 µg/mL | 200 µg/mL | 125 µg/mL | 250 µg/mL | 250 µg/mL | 
N#Cc1sc2ncnc(NCc3ccccc3)c2c1-c1ccc(Cl)cc1 | 1000 µg/mL | 1000 µg/mL | 1000 µg/mL | 125 µg/mL | 100 µg/mL | 250 µg/mL | 250 µg/mL | 
N#Cc1sc2nc[nH]c(=O)c2c1-c1ccc(Cl)cc1 | > 1000 µg/mL | > 1000 µg/mL | 500 µg/mL | 250 µg/mL | 200 µg/mL | 62.5 µg/mL | 100 µg/mL | 
COC1=CC(=O)C[C@@H](C)[C@]12Oc1c(Cl)c(OC)cc(OC)c1C2=O [GRISEOFULVIN] | 100 µg/mL | 100 µg/mL | 500 µg/mL |  |  |  |  | 
Cc1cccc(Nc2ncnc3sc(C#N)c(-c4ccc(Cl)cc4)c23)c1 | > 1000 µg/mL | > 1000 µg/mL | > 1000 µg/mL | 250 µg/mL | 250 µg/mL | 200 µg/mL | 250 µg/mL | 
N#Cc1sc2ncnc(Nc3ccccc3Cl)c2c1-c1ccc(Cl)cc1 | > 1000 µg/mL | > 1000 µg/mL | 500 µg/mL | 100 µg/mL | 200 µg/mL | 62.5 µg/mL | 125 µg/mL | 
CCn1cc(C(=O)O)c(=O)c2cc(F)c(N3CCNCC3)cc21 [NORFLOXACIN] |  |  |  | 10 µg/mL | 10 µg/mL | 10 µg/mL | 10 µg/mL | 
NYSTATIN |  | 100 µg/mL | 100 µg/mL |  |  |  |  | 100 µg/mL
GENTAMICIN |  |  |  | 0.5 µg/mL | 0.25 µg/mL | 1 µg/mL | 0.05 µg/mL | 
CCOC(=O)N1CCN(c2ncnc3sc(C#N)c(-c4ccc(Cl)cc4)c23)CC1 | 1000 µg/mL | 1000 µg/mL | > 1000 µg/mL | 250 µg/mL | 250 µg/mL | 100 µg/mL | 62.5 µg/mL | 
NC(=O)c1sc2nc[nH]c(=O)c2c1-c1ccc(Cl)cc1 | 500 µg/mL | 250 µg/mL | > 1000 µg/mL | 200 µg/mL | 200 µg/mL | 200 µg/mL | 125 µg/mL | 
N#Cc1sc2ncnc(N3CCN(C(=O)C4COc5ccccc5O4)CC3)c2c1-c1ccc(Cl)cc1 (stereo not drawn) | 1000 µg/mL | 1000 µg/mL | 250 µg/mL | 125 µg/mL | 100 µg/mL | 250 µg/mL | 100 µg/mL | 
N#Cc1sc2ncnc(Nc3cccc(Cl)c3)c2c1-c1ccc(Cl)cc1 | 500 µg/mL | 500 µg/mL | > 1000 µg/mL | 250 µg/mL | 200 µg/mL | 100 µg/mL | 100 µg/mL | 
N#Cc1sc2ncnc(N3CCNCC3)c2c1-c1ccc(Cl)cc1 | > 1000 µg/mL | 1000 µg/mL | 1000 µg/mL | 100 µg/mL | 62.5 µg/mL | 250 µg/mL | 125 µg/mL | 
CCN(CC)c1ncnc2sc(C#N)c(-c3ccc(Cl)cc3)c12 | > 1000 µg/mL | > 1000 µg/mL | 1000 µg/mL | 200 µg/mL | 200 µg/mL | 250 µg/mL | 200 µg/mL | 
O=C(N[C@H](CO)[C@H](O)c1ccc([N+](=O)[O-])cc1)C(Cl)Cl [CHLORAMPHENICOL] |  |  |  | 50 µg/mL | 50 µg/mL | 50 µg/mL | 50 µg/mL | 
O=C(O)c1cn(C2CC2)c2cc(N3CCNCC3)c(F)cc2c1=O [CIPROFLOXACIN] |  |  |  | 50 µg/mL | 50 µg/mL |  | 25 µg/mL | 
Cc1ccccc1Nc1ncnc2sc(C#N)c(-c3ccc(Cl)cc3)c12 | > 1000 µg/mL | > 1000 µg/mL | > 1000 µg/mL | 125 µg/mL | 250 µg/mL | 200 µg/mL | 200 µg/mL | 
N#Cc1sc2ncnc(N3CCN(c4cccc(Cl)c4Cl)CC3)c2c1-c1ccc(Cl)cc1 | 1000 µg/mL | 500 µg/mL | 1000 µg/mL | 250 µg/mL | 250 µg/mL | 100 µg/mL | 200 µg/mL | 
N#Cc1sc2ncnc(Cl)c2c1-c1ccc(Cl)cc1 | 1000 µg/mL | 1000 µg/mL | 1000 µg/mL | 250 µg/mL | 100 µg/mL | 250 µg/mL | 200 µg/mL | 
NC(=O)c1sc(N)c(C(N)=O)c1-c1ccc(Cl)cc1 | > 1000 µg/mL | > 1000 µg/mL | 500 µg/mL | 200 µg/mL | 250 µg/mL | 250 µg/mL | 200 µg/mL | 
CC1(C)S[C@@H]2[C@H](NC(=O)[C@H](N)c3ccccc3)C(=O)N2[C@H]1C(=O)O [AMPICILLIN] |  |  |  | 100 µg/mL | 250 µg/mL |  | 100 µg/mL | 
N#Cc1sc2ncnc(N3CCN(c4nsc5ccccc45)CC3)c2c1-c1ccc(Cl)cc1 | > 1000 µg/mL | > 1000 µg/mL | 500 µg/mL | 200 µg/mL | 200 µg/mL | 250 µg/mL | 100 µg/mL | 
N#Cc1sc2ncnc(N3CCOCC3)c2c1-c1ccc(Cl)cc1 | > 1000 µg/mL | > 1000 µg/mL | 1000 µg/mL | 250 µg/mL | 250 µg/mL | 200 µg/mL | 125 µg/mL | 

— ChEMBL document CHEMBL2384914, “Synthetic tactics of new class of 4-aminothieno[2,3-d]pyrimidine-6-carbonitrile derivatives acting as antimicrobial agents” (2013)
